Assay results: ChEMBL document CHEMBL1153989, “Synthesis and antiviral activities of novel acylhydrazone derivatives targeting HIV-1 capsid protein” (Bioorg Med Chem Lett, 2009)

Assays:
[1] = target: Structural capsid protein (Human immunodeficiency virus 1) (UniProt Q76129); test: Binding affinity to HIV1 capsid protein assessed as decrease in assembly rate by turbidity-based ultraviolet spectrophotometry (RVb= 59.2+/-0.3 milliOD/min)
[2] = Therapeutic index, TC50 for human CEM174 cells to EC50 for SIV-induced syncytium; assay type: cell-based; details: read-out: TI
Method in brief: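 Index calculated as TC₅₀ (MTT, uninfected CEM174, 5 days) divided by EC₅₀ (inhibition of SIV syncytium formation in CEM174 cells infected with 100 TCID₅₀ per well, 5 days, microscopic scoring).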

[3] = test system: Simian immunodeficiency virus; test: Antiviral activity against SIV-induced syncytium in human CEM174 cells assessed as inhibition of virus-induced cytopathogenicity after 5 days; assay type: functional, organism-based; details: CEM174, 120 h
Method in brief: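 CEM174 cells at 1 × 10⁵ cells/mL, infected with 100 TCID₅₀ SIV per well, with serial compound dilutions; 5 days at 37 °C, 5% CO₂, humidified. Syncytium (giant cell) formation scored by microscope. EC₅₀ is the concentration giving 50% protection against SIV cytopathogenicity. Indinavir at 1 × 10⁻⁶ mol/L served as positive control.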

[4] = Cytotoxicity against uninfected human CEM174 cells after 5 days by MTT assay; assay type: cell-based; details: read-out: TC50
Method in brief: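 Uninfected CEM174 cells under the antiviral assay conditions (5 days, 37 °C, 5% CO₂, humidified) with compound dilutions. Proliferation read by MTT reduction. TC₅₀ is the concentration inhibiting proliferation by 50%.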

[5] = target: Structural capsid protein (Human immunodeficiency virus 1) (UniProt Q76129); test: Binding affinity to HIV1 capsid protein assessed as assembly rate at 20 uM by turbidity-based ultraviolet spectrophotometry
[6] = target: Structural capsid protein (Human immunodeficiency virus 1) (UniProt Q76129); test: Binding affinity to HIV1 capsid protein assessed as assembly rate at 10 uM by turbidity-based ultraviolet spectrophotometry
[7] = target: Structural capsid protein (Human immunodeficiency virus 1) (UniProt Q76129); test: Binding affinity to HIV1 capsid protein assessed as assembly rate at 40 uM by turbidity-based ultraviolet spectrophotometry

Structural capsid protein (Human immunodeficiency virus 1), sequence (Q76129 as listed by the source): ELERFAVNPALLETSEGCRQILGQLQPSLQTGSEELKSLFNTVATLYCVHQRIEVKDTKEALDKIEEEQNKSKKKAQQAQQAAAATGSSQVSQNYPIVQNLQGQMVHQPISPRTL

With `Cc1ccc(S(=O)(=O)NCC(=O)N/N=C/c2ccccc2)cc1` the Activity (milli optical density/minute) [1] was 23.1, the selectivity ratio [2] was 55.7 and the EC50 [3] was 1.5 µM. For the same molecule, the CC50 at 120 h [4] was 83.5 µM.
With `CC(=O)Nc1ccc(S(=O)(=O)N/N=C/c2ccccc2)cc1` the selectivity ratio [2] was 61.5, the EC50 [3] was 0.65 µM and the CC50 at 120 h [4] was 40 µM.
Work on `C/C(=N\NC(=O)[C@H](Cc1ccccc1)NS(=O)(=O)c1ccc(C)cc1)c1cccc2ccccc12` yielded a selectivity ratio [2] of 123, an EC50 [3] of 0.4 µM and a CC50 at 120 h [4] of 49.1 µM.
For `Cc1ccc(S(=O)(=O)N[C@@H](Cc2ccccc2)C(=O)N/N=C/c2ccco2)cc1`, the selectivity ratio [2] was 40.6, the EC50 [3] was 2.46 µM and the CC50 at 120 h [4] was 99.8 µM.
Work on `O=[N+]([O-])c1ccc(S(=O)(=O)N2CCC(c3ccccc3)=N2)cc1` yielded a selectivity ratio [2] of over 192, an EC50 [3] of 0.52 µM and a CC50 at 120 h [4] of over 100 µM.
With `O=C(N/N=C/c1ccccc1)c1ccc([N+](=O)[O-])cc1` the selectivity ratio [2] was 5.3, the EC50 [3] was 5.59 µM and the CC50 at 120 h [4] was 29.6 µM.
`Cc1ccc(S(=O)(=O)N[C@@H](Cc2ccccc2)C(=O)N/N=C/c2ccc3c(c2)OCO3)cc1` showed an Activity (milli optical density/minute) [1] of 7.9, an Activity (milli optical density/minute) [5] of 7.4 and an Activity (milli optical density/minute) [6] of 13.2. The selectivity ratio [2] was over 588, the EC50 [3] was 0.17 µM and the CC50 at 120 h [4] was over 100 µM. It also gave an Activity (milli optical density/minute) [7] of 2.5.
Work on `CC(=O)Nc1ccc(S(=O)(=O)N[C@@H](CO)C(=O)N/N=C/c2ccccc2)cc1` yielded a selectivity ratio [2] of over 75.8, an EC50 [3] of 1.32 µM and a CC50 at 120 h [4] of over 100 µM.
With `Cc1ccc(/C=N/NC(=O)[C@H](Cc2ccccc2)NS(=O)(=O)c2ccc(C)cc2)cc1` the Activity (milli optical density/minute) [1] was 46, the selectivity ratio [2] was over 10.1 and the EC50 [3] was 9.93 µM. The CC50 at 120 h [4] was over 100 µM.
`COc1ccc(C(=O)NCC(=O)N/N=C/c2ccccc2)cc1` showed an Activity (milli optical density/minute) [1] of 43.5, a selectivity ratio [2] of 31.9 and an EC50 [3] of 2 µM. It also gave a CC50 at 120 h [4] of 63.8 µM.
In the case of `Cc1ccc(S(=O)(=O)N[C@@H](Cc2ccccc2)C(=O)N/N=C/c2ccccc2)cc1`, the Activity (milli optical density/minute) [1] is reported as 18.9, the selectivity ratio [2] is reported as 125 and the EC50 [3] is reported as 0.4 µM. It also gave a CC50 at 120 h [4] of 50 µM.
Molecule `Cc1ccc(S(=O)(=O)N[C@@H](Cc2ccccc2)C(=O)N/N=C/c2ccccc2F)cc1` has a selectivity ratio [2] of over 22.5, an EC50 [3] of 4.45 µM and a CC50 at 120 h [4] of over 100 µM.
`COc1ccc(C(=O)N[C@@H](CO)C(=O)N/N=C/c2ccccc2)cc1` gave an Activity (milli optical density/minute) [1] of 21.7, a selectivity ratio [2] of 76 and an EC50 [3] of 0.6 µM. The CC50 at 120 h [4] was 45.6 µM.
Molecule `C/C(=N\NC(=O)[C@H](Cc1ccccc1)NS(=O)(=O)c1ccc(C)cc1)c1ccccc1` has a selectivity ratio [2] of 70.7, an EC50 [3] of 0.3 µM and a CC50 at 120 h [4] of 21.2 µM.
In the case of `COc1ccc(C(=O)N[C@@H](Cc2ccccc2)C(=O)N/N=C/c2ccccc2)cc1`, the Activity (milli optical density/minute) [1] is reported as 22.6, the selectivity ratio [2] is reported as over 500 and the EC50 [3] is reported as 0.2 µM. It also gave a CC50 at 120 h [4] of over 100 µM.
For `COc1ccc(C(=O)N/N=C/c2ccccc2)cc1`, the selectivity ratio [2] was over 3.22, the EC50 [3] was 31.1 µM and the CC50 at 120 h [4] was over 100 µM.
Work on `Cc1ccc(S(=O)(=O)N[C@@H](Cc2ccccc2)C(=O)N/N=C/c2ccc(Br)cc2)cc1` yielded a selectivity ratio [2] of 15, an EC50 [3] of 5.49 µM and a CC50 at 120 h [4] of 82.5 µM.
Work on `Cc1ccc(S(=O)(=O)N[C@@H](Cc2ccccc2)C(=O)NN=C(c2ccccc2)c2ccccc2)cc1` yielded a selectivity ratio [2] of over 365, an EC50 [3] of 0.27 µM and a CC50 at 120 h [4] of over 100 µM.
For `O=C(CNC(=O)c1ccc([N+](=O)[O-])cc1)N/N=C/c1ccccc1`, the selectivity ratio [2] was over 97.1, the EC50 [3] was 1.03 µM and the CC50 at 120 h [4] was over 100 µM.
In the case of `Cc1ccc(S(=O)(=O)N[C@@H](Cc2ccccc2)C(=O)NN=C2CCCCC2)cc1`, the selectivity ratio [2] is reported as 87.6, the EC50 [3] is reported as 0.89 µM and the CC50 at 120 h [4] is reported as 78.3 µM.
For `Cc1ccc(S(=O)(=O)N[C@@H](CO)C(=O)N/N=C/c2ccccc2)cc1`, the Activity (milli optical density/minute) [1] was 24.4, the selectivity ratio [2] was 3.2 and the EC50 [3] was 1.63 µM. The CC50 at 120 h [4] was 5.19 µM.
`O=S(=O)(c1ccc(Br)cc1)N1CCC(c2ccccc2)=N1` gave an Activity (milli optical density/minute) [1] of 17.3, a selectivity ratio [2] of 382 and an EC50 [3] of 0.1 µM. The CC50 at 120 h [4] was 38.2 µM.
For `O=S(=O)(N/N=C/c1ccccc1)c1ccc(Br)cc1`, the selectivity ratio [2] was over 105, the EC50 [3] was 0.95 µM and the CC50 at 120 h [4] was over 100 µM.
With `O=C(N[C@@H](CO)C(=O)N/N=C/c1ccccc1)c1ccc([N+](=O)[O-])cc1` the selectivity ratio [2] was over 50, the EC50 [3] was 2 µM and the CC50 at 120 h [4] was over 100 µM.
Work on `Cc1ccc(S(=O)(=O)N[C@@H](Cc2ccccc2)C(=O)N/N=C/c2ccc([N+](=O)[O-])cc2)cc1` yielded an Activity (milli optical density/minute) [1] of 31.9, a selectivity ratio [2] of 1.5 and an EC50 [3] of 6.64 µM. For the same molecule, the CC50 at 120 h [4] was 9.8 µM.
With `Cc1ccc(S(=O)(=O)N/N=C/c2ccccc2)cc1` the selectivity ratio [2] was 88.1, the EC50 [3] was 0.36 µM and the CC50 at 120 h [4] was 31.7 µM.
With `O=C(CNS(=O)(=O)c1ccc(Br)cc1)N/N=C/c1ccccc1` the Activity (milli optical density/minute) [1] was 22.5, the selectivity ratio [2] was 284 and the EC50 [3] was 0.33 µM. The CC50 at 120 h [4] was 92.8 µM.
With `CC(=O)Nc1ccc(S(=O)(=O)N[C@@H](Cc2ccccc2)C(=O)N/N=C/c2ccccc2)cc1` the Activity (milli optical density/minute) [1] was 20.8, the selectivity ratio [2] was over 213 and the EC50 [3] was 0.47 µM. For the same molecule, the CC50 at 120 h [4] was over 100 µM.
`Cc1ccc(S(=O)(=O)N[C@@H](Cc2ccccc2)C(=O)N/N=C/c2ccc(Cl)cc2)cc1` gave a selectivity ratio [2] of 3.4, an EC50 [3] of 2.8 µM and a CC50 at 120 h [4] of 9.4 µM.
`COc1cc(/C=N/NC(=O)[C@H](Cc2ccccc2)NS(=O)(=O)c2ccc(C)cc2)ccc1O` showed an Activity (milli optical density/minute) [1] of 10.6, an Activity (milli optical density/minute) [5] of 10.9 and an Activity (milli optical density/minute) [6] of 14. The selectivity ratio [2] was over 476, the EC50 [3] was 0.21 µM and the CC50 at 120 h [4] was over 100 µM. For the same molecule, the Activity (milli optical density/minute) [7] was 7.7.
`O=C(N[C@@H](Cc1ccccc1)C(=O)N/N=C/c1ccccc1)c1ccc([N+](=O)[O-])cc1` showed a selectivity ratio [2] of 6.2, an EC50 [3] of 3 µM and a CC50 at 120 h [4] of 18.7 µM.
`O=C(N/N=C/c1ccccc1)[C@H](CO)NS(=O)(=O)c1ccc(Br)cc1` showed a selectivity ratio [2] of 2.2, an EC50 [3] of 36 µM and a CC50 at 120 h [4] of 80.2 µM.
With `O=C(N/N=C/c1ccccc1)[C@H](Cc1ccccc1)NS(=O)(=O)c1ccc(Br)cc1` the selectivity ratio [2] was over 6.5, the EC50 [3] was 15.3 µM and the CC50 at 120 h [4] was over 100 µM.
`Cc1ccc(NC(=O)NCCSCc2ccc(CN(C)C)o2)cc1Cl` showed an Activity (milli optical density/minute) [1] of 33.4.
Work on `CC(=O)Nc1ccc(S(=O)(=O)NCC(=O)N/N=C/c2ccccc2)cc1` yielded a selectivity ratio [2] of over 6.6, an EC50 [3] of 15.1 µM and a CC50 at 120 h [4] of over 100 µM.
